Assay results as given in ChEMBL document CHEMBL3046326, “Screening of dialkoxybenzenes and disubstituted cyclopentene derivatives against the cabbage looper, Trichoplusia ni, for the discovery of new feeding and oviposition deterrents” (J Agric Food Chem, 2007).

Assays:
Trichoplusia ni [1] = assay: Feeding deterrent activity against freshly molted third-instar larval stage of Trichoplusia ni (cabbage looper), Trichoplusia ni at 50 ug/cm'2 after 3 to 5 hr by leaf disk choice bioassay; format: functional
Summary of the method: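 Leaf disk choice with freshly molted third instar larvae starved 4–5 h. One disk was painted on each side with 10 µL solution giving 50 µg/cm², the other with carrier solvent. Twenty-five larvae per treatment, stopped at ~50% control disk consumption (3–5 h). Deterrence = [(C − T)/(C + T)] × 100 from consumed areas; mean ± SE, Tukey's test p < 0.05.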

Trichoplusia ni [2] = assay: Oviposition deterrent activity against adult female Trichoplusia ni (cabbage looper) moths introduced along with male moths into oviposition cage containing compound pretreated cabbage leaves assessed as eggs laying on the leaf disks at 0.25% after 48 hr by oviposition choice bioassay; format: functional
Summary of the method: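 Choice test with moths from larvae reared on normal diet from neonate to pupation. Pupae were sexed and held separately until emergence. Cabbage leaves were treated with test substance at 0.25% or left as control, and eggs per leaf were counted after 48 h. ODI = [(C − T)/(C + T)] × 100 from egg numbers on control and treated leaves.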

Trichoplusia ni [3] = assay: Feeding deterrent activity against freshly molted third-instar larval stage of Trichoplusia ni (cabbage looper) after 3 to 5 hr by leaf disk choice bioassay; format: functional, organism-based
Summary of the method: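 Choice test: freshly molted third instar larvae, starved 4–5 h, offered two leaf disks, one painted on each side with 10 µL test solution and one with carrier solvent only. Twenty-five larvae per treatment. Ended when ~50% of the control disk was eaten (normally 3–5 h). Consumed areas measured. DC50 derived by linear regression of at least four concentrations (3.12–25 µg/cm²).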

Trichoplusia ni [4] = assay: Toxicity against third-instar larval stage of Trichoplusia ni (cabbage looper) assessed as mortality at 0.25% measured after 24 hr by contact toxicity bioassay; format: functional
Summary of the method: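 Third-instar larvae were sprayed directly with test solution at 0.25% in filter-paper-lined Petri dishes. They were then moved to dishes holding a small piece of artificial diet. Mortality was scored 24 h after spraying. The test applied only to compounds giving >50% feeding deterrence at 50 µg/cm².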

| SMILES | Activity (Trichoplusia ni [1]) [%] | Activity (Trichoplusia ni [2]) [%] | DC50 (Trichoplusia ni [3]) [microg/cm2] | mortality (Trichoplusia ni [4]) [%] |
| --- | --- | --- | --- | --- |
| CCOc1cccc(OC)c1 [1-methoxy-3-ethoxybenzene] | 54.8 | 70.2 | 61.5 | 16.7 |
| CCCOc1cccc(O)c1 [1-hydroxy-3-propoxybenzene] | 4 | – | – | – |
| CCOc1ccc(OCCC(C)C)cc1 [1-isopentyloxy-4-ethoxybenzene] | 100 | 22.9 | 5.8 | 18.8 |
| CCCOc1cccc(OCC)c1 [1-ethoxy-3-propoxybenzene] | 69.8 | 14.3 | 26.5 | 20 |
| CCCOc1ccccc1OCC [1-ethoxy-2-propoxybenzene] | 71 | 28.7 | 24.1 | 6.7 |
| CCCCOc1ccccc1OCCCC [1,2-DIBUTOXYBENZENE] | 56.4 | 19.6 | 43.8 | 10 |
| CCCOc1ccc(OC)cc1 [1-methoxy-4-propoxybenzene] | 53.4 | 6 | 34.6 | 23.3 |
| CC(C)CCOc1cccc(OCCC(C)C)c1 [1,3-DIISOPENTOXYBENZENE] | -12.2 | – | – | – |
| CCCOc1ccccc1OCCC(C)C | 66.9 | 29.4 | 32.5 | 10 |
| CCCOc1cccc(OC)c1 [1-methoxy-3-propoxybenzene] | 54.8 | 70.2 | 61.5 | 16.7 |
| CCCCOc1ccc(OC)cc1 [1-butyloxy-4-methoxybenzene] | 83.4 | 50.1 | 14.5 | 58.1 |
| C=CCOc1ccccc1OCC=C [1,2-DIALLYLOXYBENZENE] | 70.4 | 15 | 22.4 | 20 |
| CCOc1ccccc1OCCC(C)C [1-isopentoxy-2-ethoxybenzene] | 66.9 | 29.4 | 32.5 | 10 |
| CCOc1ccccc1OCC [1,2-DIETHOXYBENZENE] | -2.1 | – | – | – |
| COc1cccc(OC)c1 [1,3-DIMETHOXYBENZENE] | 20.4 | – | – | – |
| CCCCCOc1ccccc1OCCC [1-propoxy-2-pentoxybenzene] | 100 | 31.7 | 19.4 | 13.8 |
| COc1ccc(OCCC(C)C)cc1 [1-isopentyloxy-4-methoxybenzene] | 100 | 22.9 | 5.8 | 18.8 |
| CCCCCOc1cccc(OCCC(C)C)c1 [1-isopentyloxy-3-pentoxybenzene] | 82.6 | 35.7 | 19.8 | 20.8 |
| COc1ccc(OC)cc1 [1,4-DIMETHOXYBENZENE] | 9.9 | – | – | – |
| CCOc1ccccc1OC [1-methoxy-2-ethoxybenzene] | 23.5 | – | – | – |
| CCCCCOc1cccc(OCC)c1 [1-ethoxy-3-pentoxybenzene] | 69.8 | 14.3 | 26.5 | 20 |
| CC(C)CCOc1cccc(O)c1 [1-hydroxy-3-isopentoxybenzene] | -5.8 | – | – | – |
| CCCCCOc1ccccc1OCC [1-ethoxy-2-pentoxybenzene] | 71 | 28.7 | 24.1 | 6.7 |
| C=CCOc1ccccc1OC [1-allyloxy-2-methoxybenzene] | 67.8 | 66.7 | 30 | 23.3 |
| C=CCOc1ccc(OCCC)cc1 [1-allyloxy-4-propoxybenzene] | 82.4 | 5.4 | 27.9 | 10 |
| CCCOc1ccc(OCCC(C)C)cc1 [1-isopentyloxy-4-propoxybenzene] | 100 | 22.9 | 5.8 | 18.8 |
| CCCOc1ccc(O)cc1 [1-hydroxy-4-propoxybenzene] | -28 | – | – | – |

| SMILES | Activity (Trichoplusia ni [1]) [%] | Activity (Trichoplusia ni [2]) [%] | DC50 (Trichoplusia ni [3]) [microg/cm2] | mortality (Trichoplusia ni [4]) [%] |
| --- | --- | --- | --- | --- |
| CCCCCOc1cccc(OC)c1 [1-methoxy-3-pentoxybenzene] | 54.8 | 70.2 | 61.5 | 16.7 |
| CCOc1cccc(OCC)c1 [1,3-DIETHOXYBENZENE] | 89.4 | 3.4 | 28.7 | 36.7 |
| CCCCOc1cccc(OCCC)c1 [1-butyloxy-3-propoxybenzene] | 84.1 | 25.9 | 14.4 | 30 |
| CCCCCOc1ccccc1OCCC(C)C [1-isopentoxy-2-pentoxybenzene] | 66.9 | 29.4 | 32.5 | 10 |
| CCCOc1ccccc1O [1-hydroxy-2-propoxybenzene] | -12 | – | – | – |
| CCOc1ccc(O)cc1 [1-hydroxy-4-ethoxybenzene] | 29.8 | – | – | – |
| COc1cccc(O)c1 [1-hydroxy-3-methoxybenzene] | 44.7 | – | – | – |
| CC(C)CCOc1ccc(O)cc1 [1-hydroxy-4-isopentoxybenzene] | 29.5 | – | – | – |
| CCCCCCCCCO[C@H]1C=CC[C@H]1CCOCCC(C)C (racemic) | 22 | – | – | – |
| CC(C)CCOc1ccc(OCCC(C)C)cc1 [1,4-DIISOPENTOXYBENZENE] | 44 | – | – | – |
| CCCCO[C@H]1C=CC[C@H]1CCO (racemic) | 41.6 | – | – | – |
| C=CCOc1ccccc1O [1-hydroxy-2-allyloxybenzene] | 31.1 | – | – | – |
| COc1ccccc1OC [1,2-DIMETHOXYBENZENE] | 26 | – | – | – |
| CCOCC[C@@H]1CC=C[C@@H]1OCC (racemic) | -17.8 | – | – | – |
| CCOc1ccccc1O [1-hydroxy-2-ethoxybenzene] | -5.3 | – | – | – |
| CCCCOc1ccccc1OC [1-methoxy-2-butoxybenzene] | 23.5 | – | – | – |
| CCOc1cccc(O)c1 [1-hydroxy-3-ethoxybenzene] | -18.7 | – | – | – |
| COc1ccccc1O [GUAIACOL] | -7.5 | – | – | – |
| CCCOc1ccccc1OCCC [1,2-DIPROPOXYBENZENE] | 26.2 | – | – | – |
| COc1ccc(O)cc1 [MEQUINOL] | -26.5 | – | – | – |
| CCCCOc1ccccc1O [1-hydroxy-2-butoxybenzene] | 12 | – | – | – |
| COCC[C@@H]1CC=C[C@@H]1OC (racemic) | -17.6 | – | – | – |
| OCC[C@@H]1CC=C[C@@H]1O (racemic) | 36.6 | – | – | – |
| CCCOc1ccccc1OC [1-methoxy-2-propoxybenzene] | 23.5 | – | – | – |
| CCCCCOc1ccccc1OC [1-methoxy-2-pentoxybenzene] | 23.5 | – | – | – |
| CCCCCCCCCO[C@H]1C=CC[C@H]1CCO (racemic) | 45.2 | – | – | – |
